Source: ChEMBL document CHEMBL1126849, “Synthesis of A-ring fluorinated derivatives of (17 alpha,20E/Z)-[125I]iodovinylestradiols: effect on receptor binding and receptor-mediated target tissue uptake” (J Med Chem, 1993)

What was measured:
[1] = system: Rattus norvegicus; assay: Biodistribution in spleen of immature female rat after 3 hour administration of 3 micro Ci (111 kBq) in the absence of 60 microg estradiol; assay type: ADME, organism-based; settings: in vivo
Outline: (§1)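 Immature female Long Evans rats (21–24 days, 45–70 g), three to five per group, given 125I-labeled steroid (3 μCi, 111 kBq) by lateral tail vein without anesthesia. Vehicle: ethanol diluted in saline with 1% Tween-80, final ethanol 9%, 0.22 μm filtered. +E2 groups received 60 μg unlabeled estradiol co-injected. Killed under ether at set times; tissues KCl-washed, blotted, weighed, gamma counted; %ID/g, mean with SE.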

[2] = target: Estrogen receptor (Mus musculus) (UniProt O08537+P19785); assay: Relative binding affinity (RBA) against murine cytoplasmic estrogen receptor incubated at 0-4 degree Celsius for 18 hours; assay type: protein assay
Estrogen receptor (Mus musculus), sequence (O08537 whole entry, looked up): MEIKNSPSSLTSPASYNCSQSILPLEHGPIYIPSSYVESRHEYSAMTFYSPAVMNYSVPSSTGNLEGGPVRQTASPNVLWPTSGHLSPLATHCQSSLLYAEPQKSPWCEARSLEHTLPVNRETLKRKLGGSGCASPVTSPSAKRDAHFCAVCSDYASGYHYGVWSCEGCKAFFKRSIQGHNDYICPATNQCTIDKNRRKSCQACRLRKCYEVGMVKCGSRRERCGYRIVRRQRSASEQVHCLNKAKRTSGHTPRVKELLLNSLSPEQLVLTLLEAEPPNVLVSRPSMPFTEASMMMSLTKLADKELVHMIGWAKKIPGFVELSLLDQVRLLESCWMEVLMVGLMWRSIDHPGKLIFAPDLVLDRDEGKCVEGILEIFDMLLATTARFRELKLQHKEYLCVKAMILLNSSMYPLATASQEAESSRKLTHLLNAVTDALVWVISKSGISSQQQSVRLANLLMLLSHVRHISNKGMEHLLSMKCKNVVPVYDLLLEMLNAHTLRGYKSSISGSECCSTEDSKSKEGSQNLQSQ
Estrogen receptor (Mus musculus), sequence (P19785 whole entry, looked up): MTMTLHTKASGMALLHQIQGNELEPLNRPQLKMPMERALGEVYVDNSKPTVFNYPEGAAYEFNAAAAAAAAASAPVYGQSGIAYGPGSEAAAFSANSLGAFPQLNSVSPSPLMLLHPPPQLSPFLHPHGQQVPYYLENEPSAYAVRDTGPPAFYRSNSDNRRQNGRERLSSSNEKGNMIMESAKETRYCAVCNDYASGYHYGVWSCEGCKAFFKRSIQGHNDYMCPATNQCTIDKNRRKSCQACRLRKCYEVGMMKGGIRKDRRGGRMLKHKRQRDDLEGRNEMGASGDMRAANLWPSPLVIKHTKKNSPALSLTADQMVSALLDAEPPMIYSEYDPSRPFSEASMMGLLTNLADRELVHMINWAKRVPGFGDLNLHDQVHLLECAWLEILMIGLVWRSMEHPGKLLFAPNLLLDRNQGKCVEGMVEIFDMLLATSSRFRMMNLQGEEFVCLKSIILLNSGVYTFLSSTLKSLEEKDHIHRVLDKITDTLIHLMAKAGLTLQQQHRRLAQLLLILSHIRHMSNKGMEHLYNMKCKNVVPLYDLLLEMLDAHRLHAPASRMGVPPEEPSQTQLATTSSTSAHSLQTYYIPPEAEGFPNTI
Outline: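 Competitive binding on murine uterine cytoplasmic extract with 20 nM [3H]estradiol and competitor steroids at 2 nM–20 μM, incubated 18 h at 0–4 °C. RBA = 100 × ratio of […] concentration giving 50% competition for specific binding. Mean of three experiments with SD.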

[3] = system: Rattus norvegicus; assay: Biodistribution in blood of immature female rat after 1 hr administration of 3 micro Ci (111 kBq) in the presence of (+E2); assay type: ADME, organism-based; settings: in vivo
Outline: (§2)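 Immature female Long Evans rats (21–24 days, 45–70 g), unanesthetized in retention cages, given 3 µCi (111 kBq) 125I-labeled steroid i.v. via lateral tail vein. Vehicle was ethanol diluted in saline containing 1% Tween-80, giving 9% ethanol final. The blocking group received 60 µg unlabeled estradiol co-injected. Rats were killed under ether by axillary bleeding, and tissues were KCl-washed and gamma-counted. Data are %ID/g, mean ± SE, n=3–5.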

[4] = system: Rattus norvegicus; assay: Biodistribution in blood of immature female rat after 12 hour administration of 3 micro Ci (111 kBq) in the absence of 60 microg estradiol; assay type: ADME, organism-based; settings: in vivo; outline: as §2
[5] = system: Rattus norvegicus; assay: Biodistribution in kidney of immature female rat after 12 hour administration of 3 micro Ci (111 kBq) in the absence of 60 microg estradiol; assay type: ADME, organism-based; settings: in vivo; outline: as §2
[6] = system: Rattus norvegicus; assay: Biodistribution in uterus of immature female rat after 12 hour administration of 3 micro Ci (111 kBq) in the absence of 60 microg estradiol; assay type: ADME, organism-based; settings: in vivo
Outline: (§3)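 Immature female Long Evans rats (21–24 days, 45–70 g), 3–5 per group, unanesthetized in retention cages, given 3 μCi (111 kBq) 125I-labeled steroid by lateral tail vein. Vehicle: ethanol diluted with saline containing 1% Tween-80, final ethanol 9%. +E2 group co-injected 60 μg unlabeled estradiol (1 h only). Killed under ether; tissues KCl-washed, weighed, gamma-counted. Output: %ID/g (mean, SE) and uterus to blood or nontarget (muscle, spleen, lungs) ratios.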

[7] = system: Rattus norvegicus; assay: Biodistribution in blood of immature female rat after 3 hour administration of 3 micro Ci (111 kBq) in the absence of 60 microg estradiol; assay type: ADME, organism-based; settings: in vivo; outline: as §2
[8] = system: Rattus norvegicus; assay: Biodistribution in uterus / blood of immature female rat after 1 hr administration of 3 micro Ci (111 kBq) in the absence of 60 microg estradiol; assay type: ADME, organism-based; settings: in vivo
Outline: (§4)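 Same in vivo procedure: immature female Long Evans rats (21–24 days), three to five per group, 3 μCi (111 kBq) tracer i.v. via tail vein in 9% ethanol/saline/1% Tween-80, ± 60 μg estradiol co-injected at 1 h. Uterus %ID/g (gamma counting) divided by blood, or by nontarget organ (muscle, spleen, lungs), %ID/g to give ratios.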

[9] = system: Rattus norvegicus; assay: Biodistribution in uterus / blood of immature female rat after 5 hour administration of 3 micro Ci (111 kBq) in the absence of 60 microg estradiol; assay type: ADME, organism-based; settings: in vivo; outline: as §4
[10] = system: Rattus norvegicus; assay: Biodistribution in uterus / spleen, muscle, lungs of immature female rat after 1 hr administration of 3 micro Ci (111 kBq) in the absence of 60 microg estradiol; assay type: ADME, organism-based; settings: in vivo; outline: as §4
[11] = system: Rattus norvegicus; assay: Biodistribution in kidney of immature female rat after 3 hour administration of 3 micro Ci (111 kBq) in the absence of 60 microg estradiol; assay type: ADME, organism-based; settings: in vivo; outline: as §2
[12] = system: Rattus norvegicus; assay: Biodistribution in liver of immature female rat after 5 hour administration of 3 micro Ci (111 kBq) in the absence of 60 microg estradiol; assay type: ADME, organism-based; settings: in vivo; outline: as §2
[13] = system: Rattus norvegicus; assay: Biodistribution in spleen of immature female rat after 12 hour administration of 3 micro Ci (111 kBq) in the absence of 60 microg estradiol; assay type: ADME, organism-based; settings: in vivo; outline: as §1
[14] = system: Rattus norvegicus; assay: Biodistribution in uterus / spleen, muscle, lungs of immature female rat after 12 hour administration of 3 micro Ci (111 kBq) in the absence of 60 microg estradiol; assay type: ADME, organism-based; settings: in vivo; outline: as §3
[15] = system: Rattus norvegicus; assay: Biodistribution in spleen of immature female rat after 5 hour administration of 3 micro Ci (111 kBq) in the absence of 60 microg estradiol; assay type: ADME, organism-based; settings: in vivo; outline: as §1
[16] = system: Rattus norvegicus; assay: Biodistribution in kidney of immature female rat after 1 hr administration of 3 micro Ci (111 kBq) in the presence of (+E2); assay type: ADME, organism-based; settings: in vivo; outline: as §2
[17] = system: Rattus norvegicus; assay: Biodistribution in muscle of immature female rat after 1 hr administration of 3 micro Ci (111 kBq) in the absence of 60 microg estradiol; assay type: ADME, organism-based, Muscle tissue; settings: in vivo; outline: as §1
[18] = system: Rattus norvegicus; assay: Biodistribution in uterus / spleen, muscle, lungs of immature female rat after 1 hr administration of 3 micro Ci (111 kBq) in the presence of (+E2); assay type: ADME, organism-based; settings: in vivo; outline: as §4
[19] = system: Rattus norvegicus; assay: Biodistribution in thyroid of immature female rat after 5 hour administration of 3 micro Ci (111 kBq) in the absence of 60 microg estradiol; assay type: ADME, organism-based, Thyroid gland; settings: in vivo; outline: as §1
[20] = system: Rattus norvegicus; assay: Biodistribution in fat of immature female rat after 1 hr administration of 3 micro Ci (111 kBq) in the absence of 60 microg estradiol; assay type: ADME, organism-based, Adipose tissue; settings: in vivo; outline: as §2
[21] = system: Rattus norvegicus; assay: Biodistribution in lungs of immature female rat after 12 hour administration of 3 micro Ci (111 kBq) in the absence of 60 microg estradiol; assay type: ADME, organism-based, Lung; settings: in vivo; outline: as §1
[22] = system: Rattus norvegicus; assay: Biodistribution in lungs of immature female rat after 1 hr administration of 3 micro Ci (111 kBq) in the presence of (+E2); assay type: ADME, organism-based, Lung; settings: in vivo; outline: as §2
[23] = system: Rattus norvegicus; assay: Biodistribution in uterus of immature female rat after 1 hr administration of 3 micro Ci (111 kBq) in the absence of 60 microg estradiol; assay type: ADME, organism-based; settings: in vivo; outline: as §3
[24] = system: Rattus norvegicus; assay: Biodistribution in fat of immature female rat after 1 hr administration of 3 micro Ci (111 kBq) in the presence of (+E2); assay type: ADME, organism-based, Adipose tissue; settings: in vivo; outline: as §2
[25] = system: Rattus norvegicus; assay: Biodistribution in lungs of immature female rat after 3 hour administration of 3 micro Ci (111 kBq) in the absence of 60 microg estradiol; assay type: ADME, organism-based, Lung; settings: in vivo; outline: as §1
[26] = system: Rattus norvegicus; assay: Biodistribution in spleen of immature female rat after 1 hr administration of 3 micro Ci (111 kBq) in the absence of 60 microg estradiol; assay type: ADME, organism-based; settings: in vivo; outline: as §1
[27] = system: Rattus norvegicus; assay: Biodistribution in thyroid of immature female rat after 12 hour administration of 3 micro Ci (111 kBq) in the absence of 60 microg estradiol; assay type: ADME, organism-based, Thyroid gland; settings: in vivo; outline: as §1
[28] = system: Rattus norvegicus; assay: Biodistribution in thyroid of immature female rat after 3 hour administration of 3 micro Ci (111 kBq) in the absence of 60 microg estradiol; assay type: ADME, organism-based, Thyroid gland; settings: in vivo; outline: as §1
[29] = system: Rattus norvegicus; assay: Biodistribution in blood of immature female rat after 1 hr administration of 3 micro Ci (111 kBq) in the absence of 60 microg estradiol; assay type: ADME, organism-based; settings: in vivo; outline: as §2
[30] = system: Rattus norvegicus; assay: Biodistribution in thyroid of immature female rat after 1 hr administration of 3 micro Ci (111 kBq) in the presence of (+E2); assay type: ADME, organism-based, Thyroid gland; settings: in vivo; outline: as §1

With C[C@@H]1Cc2c(ccc(O)c2F)[C@H]2CC[C@@]3(C)[C@@H](CC[C@@]3(O)/C=C/I)[C@H]12 as the compound, how does the ID/g [1] read?
Its ID/g is 0.91%.

And the RBA [2]?
Its RBA is 36.4.

And the ID/g [3]?
Its ID/g is 0.44%.

And the ID/g [4]?
The ID/g was 0.17%.

And the ID/g [5]?
The ID/g was 0.32%.

And the ID/g [6]?
The ID/g was 3.02%.

And the ID/g [7]?
Its ID/g is 0.32%.

What about the “uterus-to-blood ratio of %ID/g” value [8] of the same compound?
Its value is 12.53%.

What about the “uterus to blood ratio” value [9] of the same compound?
The value was 16.4%.

And the “uterus-to-nontarget tissue uptake ratio” value [10]?
Its value is 5.03%.

And the ID/g [11]?
Its ID/g is 0.95%.

And the ID/g [12]?
Its ID/g is 3.6%.

And the ID/g [13]?
Its ID/g is 0.19%.

What about the “uterus to nontarget tissue ratio” value [14] of the same compound?
Its value is 15.57%.

What about the ID/g [15] of the same compound?
The ID/g was 0.8%.

And the ID/g [16]?
Its ID/g is 1.82%.

What about the ID/g [17] of the same compound?
Its ID/g is 0.75%.

And the “uterus-to-nontarget tissue uptake ratio” value [18]?
The value was 0.85%.

And the ID/g [19]?
The ID/g was 114%.

And the ID/g [20]?
Its ID/g is 0.03%.

What about the ID/g [21] of the same compound?
Its ID/g is 0.23%.

And the ID/g [22]?
Its ID/g is 1.86%.

What about the ID/g [23] of the same compound?
The ID/g was 4.71%.

What about the ID/g [24] of the same compound?
Its ID/g is 5.65%.

And the ID/g [25]?
The ID/g was 0.93%.

And the ID/g [26]?
The ID/g was 0.68%.

And the ID/g [27]?
Its ID/g is 217%.

What about the ID/g [28] of the same compound?
Its ID/g is 70%.

And the ID/g [29]?
The ID/g was 0.38%.

And the ID/g [30]?
Its ID/g is 56%.
